# Measured values from ChEMBL document CHEMBL5252669, “Semisynthetic blasticidin S ester derivatives show enhanced antibiotic activity” (RSC Med Chem, 2023).
# System: not listed separately
# Experiment: Cytotoxicity against human MRC5 cells incubated for 24 hrs by MTS assay
# Assay type: toxicity, cell-based
# Conditions: not given
# Outline: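 MRC-5 lung fibroblasts seeded 5000 per well; medium replaced with compound 16–192 μg mL−1 or matching 1:1 methanol:water vehicle; 24 h, then MTS 3–4 h; absorbance 490 nm; viability relative to untreated cells, normalized to vehicle; CC50 from two independent assays in duplicate, mean ± SD.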
row,Compound,CC50 at 24 h [µg/mL]
1,CN(CC[C@H](N)CC(=O)N[C@H]1C=C[C@H](n2ccc(N)nc2=O)O[C@@H]1C(=O)OCc1ccccc1)C(=N)N,17.4
2,CCCCCCOC(=O)[C@H]1O[C@@H](n2ccc(N)nc2=O)C=C[C@@H]1NC(=O)C[C@@H](N)CCN(C)C(=N)N,18.4

# System: Staphylococcus aureus
# Experiment: Antibacterial activity against NorA deleted Staphylococcus aureus incubated for 16 hrs by broth microdilution method
# Assay type: functional, organism-based
# Conditions: 16 h
# Outline: (§1)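 Cation-adjusted Mueller-Hinton broth microdilution. Overnight cultures from single colonies were diluted to OD600 0.004. Final compound range was 256–2 μg mL−1 in 1:1 methanol/water vehicle, with doxycycline and vehicle controls. Plates were incubated 16 h at 37 °C. OD600 was normalized to controls, and MIC was the lowest concentration inhibiting >90% growth. Two biological replicates in duplicate; reported as a range.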
row,Compound,IC50 [µg/mL]
1,CN(CC[C@H](N)CC(=O)N[C@H]1C=C[C@H](n2ccc(N)nc2=O)O[C@@H]1C(=O)OCc1ccccc1)C(=N)N,46.6
2,CCCCCCOC(=O)[C@H]1O[C@@H](n2ccc(N)nc2=O)C=C[C@@H]1NC(=O)C[C@@H](N)CCN(C)C(=N)N,18

# Same assay, conditions: time 16 hrs
row,Compound,MIC [µg/mL]
1,CN(CC[C@H](N)CC(=O)N[C@H]1C=C[C@H](n2ccc(N)nc2=O)O[C@@H]1C(=O)OCc1ccccc1)C(=N)N,128
2,CCCCCCOC(=O)[C@H]1O[C@@H](n2ccc(N)nc2=O)C=C[C@@H]1NC(=O)C[C@@H](N)CCN(C)C(=N)N,32

# System: Staphylococcus aureus
# Experiment: Antibacterial activity against wild type Staphylococcus aureus 8810 incubated for 16 hrs by broth microdilution method
# Assay type: functional, organism-based
# Conditions: Staphylococcus aureus, 8810, 16 h
# Outline: as §1
row,Compound,IC50 [µg/mL]
1,CN(CC[C@H](N)CC(=O)N[C@H]1C=C[C@H](n2ccc(N)nc2=O)O[C@@H]1C(=O)OCc1ccccc1)C(=N)N,33
2,CCCCCCOC(=O)[C@H]1O[C@@H](n2ccc(N)nc2=O)C=C[C@@H]1NC(=O)C[C@@H](N)CCN(C)C(=N)N,27.1

# Same assay, conditions: Staphylococcus aureus, 8810; time 16 hrs
row,Compound,MIC [µg/mL]
1,CN(CC[C@H](N)CC(=O)N[C@H]1C=C[C@H](n2ccc(N)nc2=O)O[C@@H]1C(=O)OCc1ccccc1)C(=N)N,128
2,CCCCCCOC(=O)[C@H]1O[C@@H](n2ccc(N)nc2=O)C=C[C@@H]1NC(=O)C[C@@H](N)CCN(C)C(=N)N,64

# System: Staphylococcus aureus
# Experiment: Antibacterial activity against methicillin resistant Staphylococcus aureus ATCC 43300 incubated for 16 hrs by broth microdilution method
# Assay type: functional, organism-based
# Conditions: ATCC 43300, 16 h
# Outline: as §1
row,Compound,IC50 [µg/mL]
1,CN(CC[C@H](N)CC(=O)N[C@H]1C=C[C@H](n2ccc(N)nc2=O)O[C@@H]1C(=O)OCc1ccccc1)C(=N)N,23.3
2,CCCCCCOC(=O)[C@H]1O[C@@H](n2ccc(N)nc2=O)C=C[C@@H]1NC(=O)C[C@@H](N)CCN(C)C(=N)N,43.2

# Same assay, conditions: ATCC 43300, time 16 hrs
row,Compound,MIC [µg/mL]
1,CN(CC[C@H](N)CC(=O)N[C@H]1C=C[C@H](n2ccc(N)nc2=O)O[C@@H]1C(=O)OCc1ccccc1)C(=N)N,32
2,CCCCCCOC(=O)[C@H]1O[C@@H](n2ccc(N)nc2=O)C=C[C@@H]1NC(=O)C[C@@H](N)CCN(C)C(=N)N,128

# System: Klebsiella pneumoniae
# Experiment: Antibacterial activity against Klebsiella pneumoniae ATCC 29665 incubated for 16 hrs by broth microdilution method
# Assay type: functional, organism-based
# Conditions: ATCC 29665, 16 h
row,Compound,IC50 [µg/mL]
1,CN(CC[C@H](N)CC(=O)N[C@H]1C=C[C@H](n2ccc(N)nc2=O)O[C@@H]1C(=O)OCc1ccccc1)C(=N)N,58.8
2,CCCCCCOC(=O)[C@H]1O[C@@H](n2ccc(N)nc2=O)C=C[C@@H]1NC(=O)C[C@@H](N)CCN(C)C(=N)N,67.1

# Same assay, conditions: ATCC 29665, time 16 hrs
row,Compound,MIC [µg/mL]
1,CN(CC[C@H](N)CC(=O)N[C@H]1C=C[C@H](n2ccc(N)nc2=O)O[C@@H]1C(=O)OCc1ccccc1)C(=N)N,> 128
2,CCCCCCOC(=O)[C@H]1O[C@@H](n2ccc(N)nc2=O)C=C[C@@H]1NC(=O)C[C@@H](N)CCN(C)C(=N)N,128

# System: Pseudomonas aeruginosa
# Experiment: Antibacterial activity against MexAB-OprM deleted Pseudomonas aeruginosa incubated for 16 hrs by broth microdilution method
# Assay type: functional, organism-based
# Conditions: 16 h
row,Compound,IC50 [µg/mL]
1,CN(CC[C@H](N)CC(=O)N[C@H]1C=C[C@H](n2ccc(N)nc2=O)O[C@@H]1C(=O)OCc1ccccc1)C(=N)N,89.3
2,CCCCCCOC(=O)[C@H]1O[C@@H](n2ccc(N)nc2=O)C=C[C@@H]1NC(=O)C[C@@H](N)CCN(C)C(=N)N,77.2

# Same assay, conditions: time 16 hrs
row,Compound,MIC [µg/mL]
1,CN(CC[C@H](N)CC(=O)N[C@H]1C=C[C@H](n2ccc(N)nc2=O)O[C@@H]1C(=O)OCc1ccccc1)C(=N)N,> 128
2,CCCCCCOC(=O)[C@H]1O[C@@H](n2ccc(N)nc2=O)C=C[C@@H]1NC(=O)C[C@@H](N)CCN(C)C(=N)N,> 128

# System: Acinetobacter baumannii
# Experiment: Antibacterial activity against Acinetobacter baumannii ATCC 17978 incubated for 16 hrs by broth microdilution method
# Assay type: functional, organism-based
# Conditions: ATCC 17978, 16 h
row,Compound,IC50 [µg/mL]
1,CN(CC[C@H](N)CC(=O)N[C@H]1C=C[C@H](n2ccc(N)nc2=O)O[C@@H]1C(=O)OCc1ccccc1)C(=N)N,85.1
2,CCCCCCOC(=O)[C@H]1O[C@@H](n2ccc(N)nc2=O)C=C[C@@H]1NC(=O)C[C@@H](N)CCN(C)C(=N)N,52.4

# Same assay, conditions: ATCC 17978, time 16 hrs
row,Compound,MIC [µg/mL]
1,CN(CC[C@H](N)CC(=O)N[C@H]1C=C[C@H](n2ccc(N)nc2=O)O[C@@H]1C(=O)OCc1ccccc1)C(=N)N,> 128
2,CCCCCCOC(=O)[C@H]1O[C@@H](n2ccc(N)nc2=O)C=C[C@@H]1NC(=O)C[C@@H](N)CCN(C)C(=N)N,128

# System: Candida albicans
# Experiment: Antifungal activity against Candida albicans incubated for 16 hrs by broth microdilution method
# Assay type: functional
# Conditions: not given
row,Compound,MIC [µg/mL]
1,CN(CC[C@H](N)CC(=O)N[C@H]1C=C[C@H](n2ccc(N)nc2=O)O[C@@H]1C(=O)OCc1ccccc1)C(=N)N,> 128
2,CCCCCCOC(=O)[C@H]1O[C@@H](n2ccc(N)nc2=O)C=C[C@@H]1NC(=O)C[C@@H](N)CCN(C)C(=N)N,> 32

# System: Saccharomyces cerevisiae
# Experiment: Antifungal activity against Saccharomyces cerevisiae incubated for 16 hrs by broth microdilution method
# Assay type: functional
# Conditions: not given
row,Compound,MIC [µg/mL]
1,CN(CC[C@H](N)CC(=O)N[C@H]1C=C[C@H](n2ccc(N)nc2=O)O[C@@H]1C(=O)OCc1ccccc1)C(=N)N,128
2,CCCCCCOC(=O)[C@H]1O[C@@H](n2ccc(N)nc2=O)C=C[C@@H]1NC(=O)C[C@@H](N)CCN(C)C(=N)N,16

# System: not listed separately
# Experiment: Selectivity index, ratio of CC50 for human MRC5 cells to IC50 for NorA deleted Staphylococcus aureus
# Assay type: toxicity
# Conditions: read-out: Ratio CC50/IC50
row,Compound,selectivity ratio
1,CN(CC[C@H](N)CC(=O)N[C@H]1C=C[C@H](n2ccc(N)nc2=O)O[C@@H]1C(=O)OCc1ccccc1)C(=N)N,0.4
2,CCCCCCOC(=O)[C@H]1O[C@@H](n2ccc(N)nc2=O)C=C[C@@H]1NC(=O)C[C@@H](N)CCN(C)C(=N)N,1

# System: not listed separately
# Experiment: Selectivity index, ratio of CC50 for human MRC5 cells to IC50 for Staphylococcus aureus
# Assay type: toxicity
# Conditions: read-out: Ratio CC50/IC50
row,Compound,selectivity ratio
1,CN(CC[C@H](N)CC(=O)N[C@H]1C=C[C@H](n2ccc(N)nc2=O)O[C@@H]1C(=O)OCc1ccccc1)C(=N)N,0.5
2,CCCCCCOC(=O)[C@H]1O[C@@H](n2ccc(N)nc2=O)C=C[C@@H]1NC(=O)C[C@@H](N)CCN(C)C(=N)N,0.7

# System: not listed separately
# Experiment: Selectivity index, ratio of CC50 for human MRC5 cells to IC50 for methicillin resistant Staphylococcus aureus
# Assay type: toxicity
# Conditions: read-out: Ratio CC50/IC50
row,Compound,selectivity ratio
1,CN(CC[C@H](N)CC(=O)N[C@H]1C=C[C@H](n2ccc(N)nc2=O)O[C@@H]1C(=O)OCc1ccccc1)C(=N)N,0.7
2,CCCCCCOC(=O)[C@H]1O[C@@H](n2ccc(N)nc2=O)C=C[C@@H]1NC(=O)C[C@@H](N)CCN(C)C(=N)N,0.4

# System: not listed separately
# Experiment: Selectivity index, ratio of CC50 for human MRC5 cells to IC50 for Enterococcus faecalis ATCC 29212
# Assay type: toxicity
# Conditions: read-out: Ratio CC50/IC50
row,Compound,selectivity ratio
1,CN(CC[C@H](N)CC(=O)N[C@H]1C=C[C@H](n2ccc(N)nc2=O)O[C@@H]1C(=O)OCc1ccccc1)C(=N)N,1.2
2,CCCCCCOC(=O)[C@H]1O[C@@H](n2ccc(N)nc2=O)C=C[C@@H]1NC(=O)C[C@@H](N)CCN(C)C(=N)N,1.6

# System: not listed separately
# Experiment: Selectivity index, ratio of CC50 for human MRC5 cells to IC50 for vancomycin-resistant Enterococcus
# Assay type: toxicity
# Conditions: read-out: Ratio CC50/IC50
row,Compound,selectivity ratio
1,CN(CC[C@H](N)CC(=O)N[C@H]1C=C[C@H](n2ccc(N)nc2=O)O[C@@H]1C(=O)OCc1ccccc1)C(=N)N,< 0.3
2,CCCCCCOC(=O)[C@H]1O[C@@H](n2ccc(N)nc2=O)C=C[C@@H]1NC(=O)C[C@@H](N)CCN(C)C(=N)N,0.1

# System: not listed separately
# Experiment: Selectivity index, ratio of CC50 for human MRC5 cells to IC50 for Klebsiella pneumoniae ATCC 29665
# Assay type: toxicity
# Conditions: read-out: Ratio CC50/IC50
row,Compound,selectivity ratio
1,CN(CC[C@H](N)CC(=O)N[C@H]1C=C[C@H](n2ccc(N)nc2=O)O[C@@H]1C(=O)OCc1ccccc1)C(=N)N,0.3
2,CCCCCCOC(=O)[C@H]1O[C@@H](n2ccc(N)nc2=O)C=C[C@@H]1NC(=O)C[C@@H](N)CCN(C)C(=N)N,0.3

# System: not listed separately
# Experiment: Selectivity index, ratio of CC50 for human MRC5 cells to IC50 for MexAB-OprM deleted Pseudomonas aeruginosa
# Assay type: toxicity
# Conditions: read-out: Ratio CC50/IC50
row,Compound,selectivity ratio
1,CN(CC[C@H](N)CC(=O)N[C@H]1C=C[C@H](n2ccc(N)nc2=O)O[C@@H]1C(=O)OCc1ccccc1)C(=N)N,0.2
2,CCCCCCOC(=O)[C@H]1O[C@@H](n2ccc(N)nc2=O)C=C[C@@H]1NC(=O)C[C@@H](N)CCN(C)C(=N)N,0.2

# System: not listed separately
# Experiment: Selectivity index, ratio of CC50 for human MRC5 cells to IC50 for Acinetobacter baumannii ATCC 17978
# Assay type: toxicity
# Conditions: read-out: Ratio CC50/IC50
row,Compound,selectivity ratio
1,CN(CC[C@H](N)CC(=O)N[C@H]1C=C[C@H](n2ccc(N)nc2=O)O[C@@H]1C(=O)OCc1ccccc1)C(=N)N,0.2
2,CCCCCCOC(=O)[C@H]1O[C@@H](n2ccc(N)nc2=O)C=C[C@@H]1NC(=O)C[C@@H](N)CCN(C)C(=N)N,0.3

# System: Enterococcus faecalis
# Experiment: Antibacterial activity against Enterococcus faecalis ATCC 29212 incubated for 20 hrs by broth microdilution method
# Conditions: ATCC 29212, 20 h
Compound,IC50 [µg/mL],MIC [µg/mL]
CN(CC[C@H](N)CC(=O)N[C@H]1C=C[C@H](n2ccc(N)nc2=O)O[C@@H]1C(=O)OCc1ccccc1)C(=N)N,14.6,16
CCCCCCOC(=O)[C@H]1O[C@@H](n2ccc(N)nc2=O)C=C[C@@H]1NC(=O)C[C@@H](N)CCN(C)C(=N)N,11.4,16

# System: Enterococcus
# Experiment: Antibacterial activity against vancomycin-resistant Enterococcus incubated for 20 hrs by broth microdilution method
# Conditions: not given
Compound,IC50 [µg/mL],MIC [µg/mL]
CN(CC[C@H](N)CC(=O)N[C@H]1C=C[C@H](n2ccc(N)nc2=O)O[C@@H]1C(=O)OCc1ccccc1)C(=N)N,> 64,128
CCCCCCOC(=O)[C@H]1O[C@@H](n2ccc(N)nc2=O)C=C[C@@H]1NC(=O)C[C@@H](N)CCN(C)C(=N)N,140,256
